Data as given in ChEMBL document CHEMBL1125789, “Synthesis and selective class III antiarrhythmic activity of novel N-heteroaralkyl-substituted 1-(aryloxy)-2-propanolamine and related propylamine derivatives” (J Med Chem, 1991).

Assays:
[1] = test system: Canis familiaris; experiment: Atrial conduction time by the compound in open chest anesthetized dog, after iv administration at a dose of 0.25 mg/kg.; type: functional, Canis lupus familiaris, Cardiac atrium
Outline: (§1)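 Mongrel dogs anesthetized with sodium pentobarbital (30 mg/kg iv, then 5 mg/kg per h), chest opened, paced at BCL 300 ms. Atrial conduction time was taken as the interval between electrograms recorded at the proximal and distal sites of the atrial recording electrode array, before and after iv or intraduodenal dosing. Values are changes from control.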

[2] = organism: Canis familiaris; experiment: Maximum rate of rise of the upstroke of transmembrane potential, in canine Purkinje Fibers at a concentration of 0.03 uM at 1000 ms (simulating normal heart rate); type: functional; details: Canis lupus familiaris, Purkinje fiber
Outline: (§2)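 Isolated canine Purkinje fiber bundles were driven by square-wave pulses 2.0 ms long at 2× threshold and equilibrated ≥1 h to steady state. Each concentration was superfused 45–60 min before recording, and action potentials were sampled at 4–6 sites per fiber in control and after drug, giving Vmax and APD to −60 mV.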

[3] = organism: Canis familiaris; experiment: Maximum rate of rise of the upstroke of transmembrane potential, in canine Purkinje Fibers at a concentration of 0.03 uM at 300 ms (simulating tachycardia); type: functional; details: Canis lupus familiaris, Purkinje fiber; outline: as §2
[4] = organism: Canis familiaris; experiment: Repolarization to reach -60mV, in canine Purkinje Fibers at a concentration of 0.01 uM at 300 ms (simulating tachycardia); type: functional, Canis lupus familiaris, Purkinje fiber; outline: as §2
[5] = organism: Canis familiaris; experiment: Maximum rate of rise of the upstroke of transmembrane potential, in canine Purkinje Fibers at a concentration of 0.01 uM at 1000 ms (simulating normal heart rate); type: functional; details: Canis lupus familiaris, Purkinje fiber; outline: as §2
[6] = test system: Canis familiaris; experiment: Mean arterial pressure by the compound in open chest anesthetized dog, after iv administration at a dose of 0.05 mg/kg.; type: functional, Canis lupus familiaris, Artery
Outline: (§3)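 Hemodynamics (heart rate, mean arterial pressure) recorded in pentobarbital-anesthetized (30 mg/kg iv, 5 mg/kg per h maintenance) open-chest mongrel dogs during the refractoriness study at BCL 300 ms. Readings were taken before and after iv or intraduodenal compound and expressed as change from control.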

[7] = test system: Canis familiaris; experiment: Atrial effective refractory period by the compound in open chest anesthetized dog, after iv administration at a dose of 0.05 mg/kg.; type: functional, Canis lupus familiaris, Cardiac atrium
Outline: (§4)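 Open-chest mongrel dogs under sodium pentobarbital anesthesia (30 mg/kg iv plus 5 mg/kg per h), paced at basic cycle length 300 ms. Atrial effective refractory period was determined by electrical stimulation before and after iv or intraduodenal compound and reported as change from control.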

[8] = organism: Canis familiaris; experiment: repolarization to reach -60mV, in canine Purkinje Fibers at a concentration of 0.10 uM at 1000 ms (simulating normal heart rate); type: functional, Canis lupus familiaris, Purkinje fiber
Outline: (§5)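 Purkinje fiber bundles were stimulated with square-wave current pulses of 2.0 ms at twice threshold and equilibrated for at least 1 h, or until action potential parameters were steady. Each concentration was superfused for 45-60 min to reach steady state. Action potentials were recorded at four to six sites per fiber, under control and after drug.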

[9] = organism: Canis familiaris; experiment: Maximum rate of rise of the upstroke of transmembrane potential, in canine Purkinje Fibers at a concentration of 0.10 uM at 300 ms (simulating tachycardia); type: functional; details: Canis lupus familiaris, Purkinje fiber; outline: as §2
[10] = organism: Canis familiaris; experiment: Maximum rate of rise of the upstroke of transmembrane potential, in canine Purkinje Fibers at a concentration of 0.10 uM at 1000 ms (simulating normal heart rate); type: functional; details: Canis lupus familiaris, Purkinje fiber; outline: as §2
[11] = test system: Canis familiaris; experiment: Heart beat by the compound in open chest anesthetized dog, after iv administration at a dose of 0.25 mg/kg.; type: functional, Canis lupus familiaris; outline: as §3
[12] = organism: Canis familiaris; experiment: Maximum rate of rise of the upstroke of transmembrane potential, in canine Purkinje Fibers at a concentration of 0.01 uM at 300 ms (simulating tachycardia); type: functional; details: Canis lupus familiaris, Purkinje fiber; outline: as §2
[13] = test system: Canis familiaris; experiment: Atrial conduction time by the compound in open chest anesthetized dog, after iv administration at a dose of 0.05 mg/kg.; type: functional, Canis lupus familiaris, Cardiac atrium; outline: as §1
[14] = test system: Canis familiaris; experiment: Ventricular effective refractory period by the compound in open chest anesthetized dog, after iv administration at a dose of 0.25 mg/kg.; type: functional, Canis lupus familiaris, Heart
[15] = test system: Canis familiaris; experiment: Atrial effective refractory period by the compound in open chest anesthetized dog, after iv administration at a dose of 0.25 mg/kg.; type: functional, Canis lupus familiaris, Cardiac atrium; outline: as §4
[16] = test system: Canis familiaris; experiment: Ventricular effective refractory period by the compound in open chest anesthetized dog, after iv administration at a dose of 0.05 mg/kg.; type: functional, Canis lupus familiaris, Heart
[17] = organism: Canis familiaris; experiment: repolarization to reach -60mV, in canine Purkinje Fibers at a concentration of 0.01 uM at 1000 ms (simulating normal heart rate); type: functional, Canis lupus familiaris, Purkinje fiber; outline: as §5
[18] = test system: Canis familiaris; experiment: Mean arterial pressure by the compound in open chest anesthetized dog, after iv administration at a dose of 0.25 mg/kg.; type: functional, Canis lupus familiaris, Artery; outline: as §3
[19] = organism: Canis familiaris; experiment: Repolarization to reach -60mV, in canine Purkinje Fibers at a concentration of 0.03 uM at 300 ms (simulating tachycardia); type: functional, Canis lupus familiaris, Purkinje fiber; outline: as §2
[20] = organism: Canis familiaris; experiment: repolarization to reach -60mV, in canine Purkinje Fibers at a concentration of 0.03 uM at 1000 ms (simulating normal heart rate); type: functional, Canis lupus familiaris, Purkinje fiber; outline: as §5
[21] = test system: Canis familiaris; experiment: Heart beat by the compound in open chest anesthetized dog, after iv administration at a dose of 0.05 mg/kg.; type: functional, Canis lupus familiaris; outline: as §3
[22] = test system: Canis familiaris; experiment: Ventricular conduction time by the compound in open chest anesthetized dog, after iv administration at a dose of 0.25 mg/kg.; type: functional, Canis lupus familiaris, Heart
Outline: (§6)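 Mongrel dogs were anesthetized with sodium pentobarbital (30 mg/kg iv, then 5 mg/kg per h), the chest opened, and the heart paced at BCL 300 ms. Compound was given iv or intraduodenally. Ventricular conduction time was taken as the interval between electrograms at the proximal and distal sites of the recording electrode array. 2-5 dogs per dose.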

[23] = organism: Canis familiaris; experiment: Repolarization to reach -60mV, in canine Purkinje Fibers at a concentration of 0.10 uM at 300 ms (simulating tachycardia); type: functional, Canis lupus familiaris, Purkinje fiber; outline: as §2
[24] = test system: Canis familiaris; experiment: Ventricular conduction time by the compound in open chest anesthetized dog, after iv administration at a dose of 0.05 mg/kg.; type: functional, Canis lupus familiaris, Heart; outline: as §6
[25] = test system: Canis familiaris; experiment: Ventricular effective refractory period by the compound in open chest anesthetized dog, after iv administration at a dose of 0.50 mg/kg.; type: functional, Canis lupus familiaris, Heart; details: dose 0.5 mg/kg
[26] = test system: Canis familiaris; experiment: Atrial effective refractory period by the compound in open chest anesthetized dog, after iv administration at a dose of 0.50 mg/kg.; type: functional, Canis lupus familiaris, Cardiac atrium; details: dose 0.5 mg/kg; outline: as §4
[27] = test system: Canis familiaris; experiment: Heart beat by the compound in open chest anesthetized dog, after iv administration at a dose of 0.50 mg/kg.; type: functional, Canis lupus familiaris; details: dose 0.5 mg/kg; outline: as §3
[28] = test system: Canis familiaris; experiment: Ventricular conduction time by the compound in open chest anesthetized dog, after iv administration at a dose of 0.50 mg/kg.; type: functional, Canis lupus familiaris, Heart; details: dose 0.5 mg/kg; outline: as §6
[29] = test system: Canis familiaris; experiment: Atrial conduction time by the compound in open chest anesthetized dog, after iv administration at a dose of 0.50 mg/kg.; type: functional, Canis lupus familiaris, Cardiac atrium; details: dose 0.5 mg/kg; outline: as §1
[30] = test system: Canis familiaris; experiment: Mean arterial pressure by the compound in open chest anesthetized dog, after iv administration at a dose of 0.50 mg/kg.; type: functional, Canis lupus familiaris, Artery; details: dose 0.5 mg/kg; outline: as §3

SMILES	ACT [1]	APD [4]	MBP [6]	AERP [7]	APD [8]	HR [11]	ACT [13]	VERP [14]	AERP [15]	VERP [16]	APD [17]	MBP [18]	APD [20]	HR [21]	VCT [22]	APD [23]	VCT [24]	further results
CN(CCCOc1ccc(NS(C)(=O)=O)cc1)Cc1ccc2cc(NS(C)(=O)=O)ccc2n1	-4	15%	4	53	73%	-26	-5	36	70	26	36%	4	56%	-16	-3	22%	-1	Vmax [2]: -8; Vmax [3]: -9; Vmax [5]: -1; Vmax [9]: -14; Vmax [10]: -12; Vmax [12]: -1; APD [19]: 17%
Cc1cccc(CCN2CCC(C(=O)c3ccc(NS(C)(=O)=O)cc3)CC2)n1	1	11%	2	28	54%	-25	1	23	38	18	27%	-11	53%	-10	-2	24%	-3	VERP [25]: 24; AERP [26]: 44; HR [27]: -29; VCT [28]: -3; ACT [29]: 1; MBP [30]: -15
